# Laboratory results reported in PubChem BioAssay AID504490 (NMMLSC, 2011).
# In all, about 340,000 compounds went through this assay and about 1,100 (0.32%) were called active. The sample holds actives, similar compounds and a random draw of the others, so the mix is not that of the screen.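 The calls were made as follows: active = inhibition above a set limit, near 3 SD of compounds lacking own fluorescence (cut at about 54% in these data); inactive = the rest.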
# Tested on: beta-arrestin 1 C-terminal peptide binding to AP2 beta2-adaptin appendage (human)
# Experiment: blockers of arrestin peptide association with AP2 adaptin – biochemical, GPCR trafficking, flow cytometry, primary screen (AID 504490);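 also: plate controls were DMSO wells for no effect and 5 µM unlabelled arrestin peptide for full effect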
# Conditions: FITC-arrestin peptide / GST-AP2 beads, at 10 µM, stronger effect = higher value, AP2 beta2 appendage carries R879A mutation
# Procedure, shortened: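 System: GST-AP2 R879A glutathione beads. Medium: PBS with 0.05% Tween 20 and 0.1% BSA. Also added: FITC-arrestin peptide, 50 nM. Incubation: 12 min plus 1 h, RT. Measured by: high-throughput flow cytometry of beads, ex 488, em 535 nm. Evaluation: percent drop in bead-associated FITC signal.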
row,Compound,inhibition
1,C=CCn1c(C(C)NC(=O)CC)nc2ccccc21 (centres undefined),-3.06% (inactive)
2,CN=C1S/C(=C\c2c(OC)cc(OC)cc2OC)C(=O)N1C,7.51% (inactive)
3,CCOc1ccc(-c2nnc(-c3ccco3)o2)cc1,55% (active)
4,O=C(CN1C(=O)COc2ccc(Cl)cc21)Nc1ccc(N2CCOCC2)cc1,3.15% (inactive)
5,Cc1ccc(Cl)cc1-c1ccc(/C=N/n2cnnc2)o1,63.3% (active)
6,NC(=O)c1ccc(Nc2ccc3c(c2)CCC3)c([N+](=O)[O-])c1,38.4% (inactive)
7,CCn1c(C)nc2cc(C(=O)NNS(=O)(=O)c3ccc(C)cc3C)ccc21,-9.91% (inactive)
8,O=C(c1ccc(Cl)s1)N(Cc1nnc(-c2ccccc2Cl)o1)C1CC1,-9.93% (inactive)
9,OCCN1CCOCCOCCN(CCO)CCN(CCO)CC1,-4.2% (inactive)
10,O=C1C(Cl)=C(Oc2ccccc2)C(=O)c2ccccc21,55.1% (active)
11,CCc1ccccc1OCC(=O)Nc1ccc(C)c(S(=O)(=O)N2CCCCCC2)c1,10.8% (inactive)
12,COc1cc(C2/C(=C(\O)c3ccc4c(c3)CC(C)O4)C(=O)C(=O)N2c2nnc(C)s2)cc(OC)c1OC (centres undefined),18.6% (inactive)
13,CCOc1ccccc1-c1cc(C(=O)N/N=C(\C)c2cccnc2)c2ccccc2n1,-0.49% (inactive)
14,O=[N+]([O-])c1ccccc1N/N=C1\CCc2ccccc21,-6.42% (inactive)
15,CC1CN(CC(=O)NC(C)c2ccccc2)CC(C)O1 (centres undefined),0.77% (inactive)
16,CN(C)c1ccc(NC(=O)c2ccncc2)c2ccccc12,57.2% (active)
17,C=CCO/N=C(\C)c1c(O)c(C)c(-c2ccccc2)n(-c2ccccc2)c1=O,32.4% (inactive)
18,NS(=O)(=O)c1ccc2nc(NC(=O)CS(=O)(=O)c3ccc(F)cc3)sc2c1,3.77% (inactive)
19,COc1cccc(C(=O)n2ccc(-c3cccs3)n2)c1,4.99% (inactive)
20,CC(C)Nc1ncnc2c1nnn2Cc1ccccc1,-0.65% (inactive)
21,Cc1cc(C)c(-c2c(O)c3ccccc3n(C)c2=O)c(C)c1,3.35% (inactive)
22,CCC1(CC)NC(=O)N(CC(=O)OCC(=O)NC(=O)c2ccccc2)C1=O,5.01% (inactive)
23,Cn1c(=O)c2sccc2n(Cc2ccc(Br)cc2)c1=O,-7.24% (inactive)
24,Cc1ccccc1NC(=O)CCNS(=O)(=O)c1ccc2[nH]c(=O)oc2c1,-8.2% (inactive)
